According to ChEMBL document CHEMBL1145493, “Exposure-response analyses of tigecycline efficacy in patients with complicated skin and skin-structure infections” (Antimicrob Agents Chemother, 2007):
Values after ≈ are worked out from the molar mass of the structure shown.

Legend:
Citrobacter koseri = assay: Antibacterial activity against Citrobacter koseri; assay type: functional
How it was run: (§1)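 MICs for baseline pathogens isolated from patients with complicated skin and skin-structure infections. Isolates went to a central laboratory for identification and susceptibility testing by CLSI broth dilution in fresh media.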

[1] = AUC (24 hrs)/MIC in patient with baseline skin pathogens at 50 mg loading dose followed by 25 mg every 12 hrs; assay type: ADME, cell-free; details: human, plasma
How it was run: (§2)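 Per-patient ratio of model-derived steady-state AUC24 to the MIC of the baseline pathogen. The AUC24 came from population PK analysis of serum LC-MS/MS levels sampled predose and at 1, 3 and 6 h. MICs were set centrally by CLSI broth dilution in fresh media on isolates taken at baseline, with i.v. dosing over 7 to 14 days.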

[2] = AUC (24 hrs)/MIC in patient with baseline skin pathogens at 100 mg loading dose followed by 50 mg every 12 hrs; assay type: ADME, cell-free; details: human, plasma; how it was run: as §2
Enterococcus faecium = assay: Antibacterial activity against Enterococcus faecium; assay type: functional; how it was run: as §1
Staphylococcus aureus = assay: Antibacterial activity against Staphylococcus aureus; assay type: functional
How it was run: (§3)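 Baseline isolates from cSSSI patients in three pooled tigecycline trials (one phase 2, two phase 3) were identified and susceptibility-tested at a central laboratory. MICs were determined by broth dilution in fresh media following Clinical and Laboratory Standards Institute guidelines.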

[3] = test system: Acinetobacter calcoaceticus; assay: Antibacterial activity against Acinetobacter calcoaceticus; assay type: functional; how it was run: as §1
Serratia marcescens = assay: Antibacterial activity against Serratia marcescens; assay type: functional; how it was run: as §1
[4] = AUC at 24 hrs steady state in patient with complicated skin and skin structure infection at 100 mg loading dose followed by 50 mg every 12 hrs; assay type: ADME, organism-based; set-up: dose 100 mg, time < 24 hr; details: human, plasma
How it was run: (§4)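 Tigecycline given i.v. for 7 to 14 days. Levels were measured by validated LC-MS/MS (LLOQ 10 ng/ml). Steady-state AUC24 was derived from a population PK model in evaluable patients pooled from three trials.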

[5] = AUC at 24 hrs steady state in patient with complicated skin and skin structure infection at 50 mg loading dose followed by 25 mg every 12 hrs; assay type: ADME, organism-based; set-up: time < 24 hr, dose 50 mg; details: human, plasma; how it was run: as §4
Pseudomonas aeruginosa = assay: Antibacterial activity against Pseudomonas aeruginosa; assay type: functional; how it was run: as §3
[6] = test system: Streptococcus dysgalactiae subsp. equisimilis; assay: Antibacterial activity against Streptococcus equisimilis; assay type: functional; how it was run: as §1
Streptococcus anginosus = assay: Antibacterial activity against Streptococcus anginosus; assay type: functional; how it was run: as §1
Streptococcus agalactiae = assay: Antibacterial activity against Streptococcus agalactiae; assay type: functional; how it was run: as §1
Escherichia coli = assay: Antibacterial activity against Escherichia coli; assay type: functional; how it was run: as §3
Proteus mirabilis = assay: Antibacterial activity against Proteus mirabilis; assay type: functional; how it was run: as §1
Citrobacter freundii = assay: Antibacterial activity against Citrobacter freundii; assay type: functional; how it was run: as §1
Enterococcus faecalis = assay: Antibacterial activity against Enterococcus faecalis; assay type: functional; how it was run: as §1
[7] = test system: Streptococcus dysgalactiae; assay: Antibacterial activity against Streptococcus dysgalactiae; assay type: functional; how it was run: as §1
[8] = test system: Acinetobacter haemolyticus; assay: Antibacterial activity against Acinetobacter haemolyticus; assay type: functional; how it was run: as §1
Klebsiella pneumoniae = assay: Antibacterial activity against Klebsiella pneumoniae; assay type: functional; how it was run: as §3
Klebsiella oxytoca = assay: Antibacterial activity against Klebsiella oxytoca; assay type: functional; how it was run: as §1
[9] = test system: Streptococcus constellatus; assay: Antibacterial activity against Streptococcus constellatus; assay type: functional; how it was run: as §1
[10] = test system: Streptococcus intermedius; assay: Antibacterial activity against Streptococcus intermedius; assay type: functional; how it was run: as §1
Enterobacter cloacae = assay: Antibacterial activity against Enterobacter cloacae; assay type: functional; how it was run: as §3
Streptococcus pyogenes = assay: Antibacterial activity against Streptococcus pyogenes; assay type: functional; how it was run: as §1
Acinetobacter baumannii = assay: Antibacterial activity against Acinetobacter baumannii; assay type: functional; how it was run: as §3

## CN(C)c1cc(NC(=O)CNC(C)(C)C)c(O)c2c1C[C@H]1C[C@H]3[C@H](N(C)C)C(O)=C(C(N)=O)C(=O)[C@@]3(O)C(O)=C1C2=O [TIGECYCLINE]
Citrobacter koseri
  MIC: 0.5 µg/mL (≈ 0.854 µM)
[1]
  RatioAUC/MIC: 13.3
[2]
  RatioAUC/MIC: 32.5
Enterococcus faecium
  MIC: 0.06 µg/mL (≈ 0.102 µM)
Staphylococcus aureus
  MIC: 0.06 µg/mL (≈ 0.102 µM)
[3]
  MIC: 0.25 µg/mL (≈ 0.427 µM)
Serratia marcescens
  MIC: 1 µg/mL (≈ 1.71 µM)
[4]
  AUC at 24 h: 5390 ng·h/mL
[5]
  AUC at 24 h: 2660 ng·h/mL
Pseudomonas aeruginosa
  MIC: 8 µg/mL (≈ 13.7 µM)
[6]
  MIC: 0.06 µg/mL (≈ 0.102 µM)
Streptococcus anginosus
  MIC: 0.06 µg/mL (≈ 0.102 µM)
Streptococcus agalactiae
  MIC: 0.06 µg/mL (≈ 0.102 µM)
Escherichia coli
  MIC: 0.25 µg/mL (≈ 0.427 µM)
Proteus mirabilis
  MIC: 2 µg/mL (≈ 3.41 µM)
Citrobacter freundii
  MIC: 0.5 µg/mL (≈ 0.854 µM)
Enterococcus faecalis
  MIC: 0.12 µg/mL (≈ 0.205 µM)
[7]
  MIC: 0.12 µg/mL (≈ 0.205 µM)
[8]
  MIC: 0.5 µg/mL (≈ 0.854 µM)
Klebsiella pneumoniae
  MIC: 0.5 µg/mL (≈ 0.854 µM)
Klebsiella oxytoca
  MIC: 0.5 µg/mL (≈ 0.854 µM)
[9]
  MIC: 0.12 µg/mL (≈ 0.205 µM)
[10]
  MIC: 0.06 µg/mL (≈ 0.102 µM)
Enterobacter cloacae
  MIC: 1 µg/mL (≈ 1.71 µM)
Streptococcus pyogenes
  MIC: 0.06 µg/mL (≈ 0.102 µM)
Acinetobacter baumannii
  MIC: 0.25 µg/mL (≈ 0.427 µM)
